Results published in ChEMBL document CHEMBL3992509, “Discovery of a Highly Potent, Selective, and Metabolically Stable Inhibitor of Receptor-Interacting Protein 1 (RIP1) for the Treatment of Systemic Inflammatory Response Syndrome” (J Med Chem, 2017).
Calls of active or inactive are those of the source. No cut-off for these calls is given here.

Columns and labels:
[1] = Half life in human liver microsomes in presence of NADPH by LC-MS/MS analysis; format: ADME, microsome
[2] = Intrinsic clearance in human liver microsomes assessed per mg protein in presence of NADPH by LC-MS/MS analysis; format: ADME, microsome; conditions: read-out: CLH
[3] = Half life in mouse liver microsomes in presence of NADPH by LC-MS/MS analysis; format: ADME, microsome
[4] = Intrinsic clearance in mouse liver microsomes assessed per mg protein in presence of NADPH by LC-MS/MS analysis; format: ADME, microsome; conditions: read-out: CLH
[5] = target: T1, Receptor-interacting serine/threonine-protein kinase 1 (Homo sapiens, UniProt Q13546); assay: Inhibition of recombinant GST-tagged RIP1 (unknown origin) after 4 hrs by ADP-Glo kinase assay
T1 sequence (Q13546 whole entry): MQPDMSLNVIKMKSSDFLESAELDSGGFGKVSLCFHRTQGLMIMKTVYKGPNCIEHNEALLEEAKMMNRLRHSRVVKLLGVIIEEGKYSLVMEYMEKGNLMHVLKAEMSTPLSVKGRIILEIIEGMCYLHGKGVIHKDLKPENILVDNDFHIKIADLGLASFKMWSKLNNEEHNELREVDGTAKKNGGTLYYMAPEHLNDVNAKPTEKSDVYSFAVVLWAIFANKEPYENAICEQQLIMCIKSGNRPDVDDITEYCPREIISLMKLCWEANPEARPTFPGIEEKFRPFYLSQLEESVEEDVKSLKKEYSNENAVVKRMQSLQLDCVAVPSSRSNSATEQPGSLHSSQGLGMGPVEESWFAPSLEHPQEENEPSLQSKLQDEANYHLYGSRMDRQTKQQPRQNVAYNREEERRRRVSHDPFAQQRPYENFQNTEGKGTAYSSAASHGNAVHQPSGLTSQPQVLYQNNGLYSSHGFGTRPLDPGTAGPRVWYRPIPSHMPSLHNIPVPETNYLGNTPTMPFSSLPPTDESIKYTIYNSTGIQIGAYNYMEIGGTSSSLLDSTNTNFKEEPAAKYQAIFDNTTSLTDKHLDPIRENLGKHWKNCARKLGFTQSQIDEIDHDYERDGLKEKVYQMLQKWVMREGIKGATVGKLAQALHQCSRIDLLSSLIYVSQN

[6] = target: Indoleamine 2,3-dioxygenase 1 (Homo sapiens, UniProt P14902); assay: Inhibition of recombinant human IDO expressed in Escherichia coli assessed as reduction in kynurenine production at 200 uM using L-tryptophan as substrate after 3 hrs by methylene blue dye based assay
Summary of the method: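 Reaction mix: 50 mM MES pH 6.5, 20 mM ascorbate, 2250 U/mL catalase, 10 μM methylene blue, 200 μM L-Trp, 100 nM recombinant IDO, 200 μM compound or DMSO. Incubated 37 °C for 3 h; kynurenine colour read at 321 nm.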

Mus musculus [7] = assay: Protection against TNFalpha-induced mortality in C57BL/6J mouse assessed as survival rate at 6 mg/kg, ip administered as single dose 17 mins before TNFalpha injection measured every 30 mins up to 60 hrs post TNFalpha injection (reference value: 50%); format: functional
Mus musculus [8] = assay: Protection against TNFalpha-induced multiorgan damage in C57BL/6J mouse assessed as inhibition of TNFalpha-induced increase in IL-6 level at 6 mg/kg, ip administered as single dose 17 mins before TNFalpha injection measured 12 hrs post TNFalpha injection; format: functional, organism-based
Summary of the method: (§1)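 C57BL/6 mice given mTNFα IV, then a single 6 mg/kg IP compound dose 17 min before TNFα. Blood taken 12 h after TNFα for mIL-6 and mIL-1β.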

Mus musculus [9] = assay: Protection against TNFalpha-induced multiorgan damage in C57BL/6J mouse assessed as inhibition of TNFalpha-induced increase in IL-1beta level at 6 mg/kg, ip administered as single dose 17 mins before TNFalpha injection measured 12 hrs post TNFalpha injection; format: functional, organism-based; summary of the method: as §1
[10] = target: Receptor-interacting serine/threonine-protein kinase 3 (Homo sapiens) (UniProt Q9Y572); assay: Inhibition of full length recombinant human N-terminal GST-tagged RIP3 expressed in baculovirus infected sf9 cells at 10 uM using MBP as substrate preincubated for 15 mins followed by MBP/ATP mixture addition measured after 90 mins by ADP-Glo kinase assay
Sequence of Receptor-interacting serine/threonine-protein kinase 3 (Homo sapiens) (Q9Y572 whole entry, looked up): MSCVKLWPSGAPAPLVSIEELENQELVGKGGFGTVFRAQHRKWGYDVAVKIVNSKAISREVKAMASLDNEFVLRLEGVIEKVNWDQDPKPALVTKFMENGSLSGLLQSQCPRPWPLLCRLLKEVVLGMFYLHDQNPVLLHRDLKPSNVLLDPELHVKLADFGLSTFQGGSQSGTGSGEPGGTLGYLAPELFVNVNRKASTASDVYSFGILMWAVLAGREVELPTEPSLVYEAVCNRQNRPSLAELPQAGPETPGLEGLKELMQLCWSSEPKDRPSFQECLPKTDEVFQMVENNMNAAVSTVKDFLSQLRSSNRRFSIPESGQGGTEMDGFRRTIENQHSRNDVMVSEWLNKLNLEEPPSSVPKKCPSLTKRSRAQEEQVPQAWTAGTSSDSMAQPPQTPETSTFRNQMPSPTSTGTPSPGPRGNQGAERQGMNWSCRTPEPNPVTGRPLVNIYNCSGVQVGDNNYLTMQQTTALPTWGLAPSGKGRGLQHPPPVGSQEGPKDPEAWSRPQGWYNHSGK

Sequence of Indoleamine 2,3-dioxygenase 1 (P14902 whole entry): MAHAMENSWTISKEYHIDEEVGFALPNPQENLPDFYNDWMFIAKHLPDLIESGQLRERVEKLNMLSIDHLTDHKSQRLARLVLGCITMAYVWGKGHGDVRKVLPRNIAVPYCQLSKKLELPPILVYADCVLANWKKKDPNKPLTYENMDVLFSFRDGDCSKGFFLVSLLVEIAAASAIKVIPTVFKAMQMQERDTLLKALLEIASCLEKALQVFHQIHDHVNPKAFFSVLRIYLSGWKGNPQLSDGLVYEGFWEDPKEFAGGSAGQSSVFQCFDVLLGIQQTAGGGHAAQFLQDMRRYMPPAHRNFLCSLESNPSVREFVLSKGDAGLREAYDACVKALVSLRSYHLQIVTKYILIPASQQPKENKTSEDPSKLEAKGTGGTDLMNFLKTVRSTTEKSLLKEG

SMILES | half-life [1] [min] | microsomal CLint [2] [µL/min/mg] | half-life [3] [min] | microsomal CLint [4] [µL/min/mg] | further results
CCC(C)(C)C(=O)N(O)Cc1cc(F)c(F)c(F)c1 | 66 | 10.5 | 7.89 | 87.8 | 
CCC(C)(C)C(=O)N(O)Cc1cc(F)cc(F)c1F | 66.6 | 10.4 | 9.21 | 75.3 | 
CCC(C)(C)C(=O)NC(CO)c1ccccc1 (stereo not drawn) | > 200 |  |  |  | 
CCC(C)(C)C(=O)N(O)Cc1ccc(F)c(F)c1 | 107 | 6.5 | 11.3 | 61.4 | 
CN1C(=O)C(Cc2c[nH]c3ccccc23)NC1=S (stereo not drawn) [NECROSTATIN] |  |  |  |  | IC50 [5]: 760 nM; inhibition (INH) [6]: Active; survival at 6 mg/kg (Mus musculus [7]): 60%; inhibition (Mus musculus [8]): Active; inhibition (Mus musculus [9]): Active; inhibition [10]: inactive
CCC(C)(C)C(=O)N(O)Cc1ccc(F)c(F)c1F | 52.9 | 13.1 | 13.9 | 49.9 | 
CCC(C)(C)C(=O)N(O)Cc1ccc(F)cc1 | 178 | 3.9 | 24.1 | 28.8 | 
CCC(C)(C)C(=O)NCc1ccccc1 | > 200 |  |  |  | 
CCC(C)(C)C(=O)NC(C)c1ccccc1 (stereo not drawn) | > 200 |  |  |  | 
CCC(C)(C)C(=O)N(O)Cc1ccc(F)cc1F | 198 | 3.5 | 23.2 | 29.9 | 
